ChEMBL document CHEMBL1795252, “New class azaphilone produced by a marine fish-derived Chaetomium globosum. The stereochemistry and biological activities” (Bioorg Med Chem, 2011)
pIC50: −log10 of the molar value.

Columns and labels:
Assay type in all cases: functional, cell-based
[1] = tested on: P388; assay: Cytotoxicity against mouse P388 cells after 72 hrs by MTT assay; conditions: P388, 72 h
Method in brief: (§1)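 Cells grown in Eagle's MEM with 10% fetal calf serum at 37 °C, 5% CO2. Test material dissolved in DMSO (10 mM stock), diluted in medium to 200, 20 and 2 µM working solutions, combined with cell suspension (1 × 10^5 cells/ml). Incubated 72 h at 37 °C, MTT labeling, formazan dissolved in 20% SDS/0.1 N HCl, absorbance 540 nm. Growth as % of untreated control; triplicate assays; IC50 from semilog plots of averaged data.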

[2] = tested on: KB; assay: Cytotoxicity against human KB cells after 72 hrs by MTT assay; method in brief: as §1
[3] = tested on: L1210; assay: Cytotoxicity against mouse L1210 cells after 72 hrs by MTT assay; conditions: L1210, 72 h; method in brief: as §1
[4] = tested on: HL-60; assay: Cytotoxicity against human HL60 cells after 72 hrs by MTT assay; conditions: HL-60, 72 h; method in brief: as §1

Molecule `C/C=C(\C)C(=O)C[C@H]1C2=COC(/C=C/[C@@H](C)[C@@H](C)O)=CC2=C(Cl)C(=O)[C@@]1(C)O` [CHAETOMUGILIN I] has a pIC50 [1] of 5.96, a pIC50 [2] of 5.64 and a pIC50 [3] of 5.72. The pIC50 [4] was 5.96.

For `C[C@H](O)[C@@H](C)/C=C/C1=CC2=C(Cl)C(=O)[C@](C)(O)[C@@H](O)[C@@H]2CO1` [CHAETOMUGILIN R], the pIC50 [1] was 4.49, the pIC50 [2] was 4.17 and the pIC50 [3] was 4.17. The pIC50 [4] was 4.29.

`C/C=C(\C)C(=O)C[C@H]1C2=COC(/C=C/[C@H](C)[C@@H](C)O)=CC2=C(Cl)C(=O)[C@@]1(C)O` was tested, and the pIC50 [2] was 5.92, the pIC50 [3] was 5.80 and the pIC50 [4] was 6.00.

Work on `C/C=C(\Cl)C(=O)[C@@](C)(O)[C@H]1CC(=O)C(C)=C2C=C(/C=C/[C@@H](C)[C@@H](C)O)OC=C21` [CHAETOMUGILIN P] yielded a pIC50 [1] of 6.15, a pIC50 [2] of 5.74 and a pIC50 [3] of 5.82. For the same molecule, the pIC50 [4] was 5.92.

With `O=c1[nH]cc(F)c(=O)[nH]1` [FLUOROURACIL] the pIC50 [1] was 5.77, the pIC50 [2] was 5.11 and the pIC50 [3] was 5.96. It also gave a pIC50 [4] of 5.57.
